Source: ChEMBL document CHEMBL1147403, “MexAB-OprM specific efflux pump inhibitors in Pseudomonas aeruginosa. Part 3: Optimization of potency in the pyridopyrimidine series through the application of a pharmacophore model” (2004)

Assays:
Assay type in all cases: functional
[1] = system: Pseudomonas aeruginosa; experiment: Minimum inhibitory concentration Pseudomonas aeruginosa in presence of LVFX substrate, (100% growth inhibition)
Outline: (§1)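 Potentiation of levofloxacin (LVFX), a MexAB-OprM substrate, against P. aeruginosa PAM1723 (MexAB-OprM overexpressed; MexCD-OprJ and MexEF-OprN genetically disrupted). Value is the inhibitor concentration (µg/mL) giving 4-fold (MPC4) or 8-fold (MPC8) potentiation.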

[2] = system: Pseudomonas aeruginosa; experiment: Minimum inhibitory concentration against Pseudomonas aeruginosa in presence of LVFX substrate, (100% growth inhibition); outline: as §1
[3] = system: Pseudomonas aeruginosa; experiment: Minimum inhibitory concentration against Pseudomonas aeruginosa in presence of aztreonam substrate and with out human serum albumin, (100% growth inhibition)
Outline: (§2)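 Potentiation of aztreonam, a MexAB-OprM substrate, against P. aeruginosa PAM1723 (MexAB-OprM overexpressed; MexCD-OprJ and MexEF-OprN genetically disrupted). Run without HSA and with 0.125% human serum albumin. Value is the inhibitor concentration (µg/mL) giving 8-fold potentiation (MPC8).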

[4] = system: Pseudomonas aeruginosa; experiment: Intrinsic antibacterial activity against Pseudomonas aeruginosa
Outline: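 Tested alone for antibacterial activity against P. aeruginosa PAM1723, a strain that overexpresses the MexAB-OprM pump and has MexCD-OprJ and MexEF-OprN genetically disrupted; MIC in µg/mL.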

[5] = system: Pseudomonas aeruginosa; experiment: Minimum inhibitory concentration against Pseudomonas aeruginosa in presence of aztreonam substrate and with 0.125% human serum albumin, (100% growth inhibition); outline: as §2
[6] = species: Rattus norvegicus; experiment: Serum protein binding of compound was evaluated using rat serum

| SMILES | MPC4 [1] | MPC8 [2] | MPC8 [3] | MIC [4] | MPC8 [5] | Binding [6] |
| --- | --- | --- | --- | --- | --- | --- |
| CC(C)c1csc(CCc2ccn3c(=O)c(/C=C/C(=O)O)c(N4CCCN(C)CC4)nc3c2)n1 | 8 µg/mL | 128 µg/mL | 128 µg/mL | > 320 µg/mL | 128 µg/mL | – |
| CC(C)c1csc(CCc2ccn3c(=O)c(/C=C/C(=O)O)c(N4CCC(O)C4)nc3c2)n1 (configuration not stated) | 4 µg/mL | 32 µg/mL | 32 µg/mL | > 320 µg/mL | 32 µg/mL | – |
| CC(C)Nc1nc2cc(CCc3nc(C(C)C)cs3)ccn2c(=O)c1/C=C/C(=O)O | 8 µg/mL | 64 µg/mL | 64 µg/mL | > 320 µg/mL | 64 µg/mL | 82.1% |
| CC(C)c1csc(CCc2ccn3c(=O)c(C#CC(=O)O)c(N4CCOCC4)nc3c2)n1 | 2 µg/mL | 16 µg/mL | 8 µg/mL | > 320 µg/mL | 16 µg/mL | – |
| CC(C)c1csc(CCc2ccn3c(=O)c(/C=C/C(=O)O)c(NCC4CCCCC4)nc3c2)n1 | 8 µg/mL | >64 µg/mL | >64 µg/mL | > 320 µg/mL | >64 µg/mL | – |
| CC(C)c1csc(CCc2ccn3c(=O)c(/C=C/C(=O)O)c(N4CCN(C)CC4)nc3c2)n1 | 8 µg/mL | 32 µg/mL | 16 µg/mL | > 320 µg/mL | 32 µg/mL | 67.8% |
| CCCC(CC)Nc1nc2cc(CCc3nc(C(C)C)cs3)ccn2c(=O)c1/C=C/C(=O)O (configuration not stated) | 2 µg/mL | 16 µg/mL | 32 µg/mL | > 320 µg/mL | 32 µg/mL | – |
| CCC(CC)Nc1nc2cc(CCc3nc(C(C)C)cs3)ccn2c(=O)c1/C=C/C(=O)O | 32 µg/mL | >128 µg/mL | 128 µg/mL | > 320 µg/mL | 128 µg/mL | – |
| CC(C)c1csc(CCc2ccn3c(=O)c(/C=C/C(=O)O)c(NCc4ccccn4)nc3c2)n1 | 16 µg/mL | 128 µg/mL | 32 µg/mL | > 320 µg/mL | 32 µg/mL | – |
| CC(C)c1csc(CCc2ccn3c(=O)c(/C=C/C(=O)O)c(N4CC[C@@H](N(C)C)C4)nc3c2)n1 | 8 µg/mL | 128 µg/mL | 128 µg/mL | > 320 µg/mL | 64 µg/mL | 69.3% |
| CC(C)c1csc(CCc2ccn3c(=O)c(/C=C/C(=O)O)c(N4CCCC4)nc3c2)n1 | 2 µg/mL | 8 µg/mL | 8 µg/mL | > 320 µg/mL | 8 µg/mL | – |
| CC(C)c1csc(CCc2ccn3c(=O)c(/C=C/C(=O)O)c(NCCc4ccncc4)nc3c2)n1 | 8 µg/mL | 64 µg/mL | 16 µg/mL | > 320 µg/mL | 32 µg/mL | – |
| CC(C)c1csc(CCc2ccn3c(=O)c(/C=C/C(=O)O)c(N4CCC(O)CC4)nc3c2)n1 | 1 µg/mL | 8 µg/mL | 16 µg/mL | > 320 µg/mL | 16 µg/mL | – |
| CC(C)c1csc(CCc2ccn3c(=O)c(/C=C/C(=O)O)c(N4CCCC(OC(N)=O)C4)nc3c2)n1 (configuration not stated) | 1 µg/mL | 8 µg/mL | 32 µg/mL | > 320 µg/mL | 16 µg/mL | 91.2% |
| CC(C)c1csc(CCc2ccn3c(=O)c(/C=C/C(=O)O)c(N[C@H]4CC[C@H](O)CC4)nc3c2)n1 | 16 µg/mL | >64 µg/mL | >64 µg/mL | > 320 µg/mL | >64 µg/mL | – |
| CC(C)c1csc(CCc2ccn3c(=O)c(/C=C/C(=O)O)c(N4CCCC(N(C)C)C4)nc3c2)n1 (configuration not stated) | 8 µg/mL | 128 µg/mL | >128 µg/mL | > 320 µg/mL | 128 µg/mL | – |
| CC(C)c1csc(/C=C/c2cccc(NC(=O)Cc3ccccc3C(=O)O)c2)n1 | 1 µg/mL | 2 µg/mL | 2 µg/mL | > 320 µg/mL | 16 µg/mL | >98% |
| CC(C)c1csc(CCc2ccn3c(=O)c(/C=C/C(=O)O)c(N4CCCCC4)nc3c2)n1 | 0.5 µg/mL | 4 µg/mL | 4 µg/mL | > 320 µg/mL | 8 µg/mL | – |
| CC(C)c1csc(CCc2ccn3c(=O)c(/C=C/C(=O)O)c(N4CCCCC4CO)nc3c2)n1 (configuration not stated) | 8 µg/mL | 64 µg/mL | 64 µg/mL | > 320 µg/mL | 64 µg/mL | – |
| CC(C)c1csc(CCc2ccn3c(=O)c(CCC(=O)O)c(N4CCCC(O)C4)nc3c2)n1 (configuration not stated) | 32 µg/mL | >128 µg/mL | >128 µg/mL | > 320 µg/mL | – | – |
| CC(C)c1csc(CCc2ccn3c(=O)c(/C=C/C(=O)O)c(N4CCOCC4)nc3c2)n1 | 2 µg/mL | 16 µg/mL | 16 µg/mL | > 320 µg/mL | 32 µg/mL | 92% |
| CC(C)c1csc(CCc2ccn3c(=O)c(/C=C/C(=O)O)c(N4CCC(N(C)C)CC4)nc3c2)n1 | 32 µg/mL | >128 µg/mL | 128 µg/mL | > 320 µg/mL | 128 µg/mL | – |
| CC(C)c1csc(CCc2ccn3c(=O)c(/C=C/C(=O)O)c(N4CCCC(CO)C4)nc3c2)n1 (configuration not stated) | 2 µg/mL | 16 µg/mL | 16 µg/mL | > 320 µg/mL | 16 µg/mL | 91.5% |
| CC(C)c1csc(CCc2ccn3c(=O)c(/C=C/C(=O)O)c(N[C@H](CO)[C@@H](O)c4ccccc4)nc3c2)n1 (single isomer, unassigned) | 8 µg/mL | 64 µg/mL | 64 µg/mL | > 320 µg/mL | 64 µg/mL | – |
| CC(C)c1csc(CCc2ccn3c(=O)c(/C=C/c4nn[nH]n4)c(N4CCCC(O)C4)nc3c2)n1 (configuration not stated) | 0.5 µg/mL | 4 µg/mL | 4 µg/mL | > 320 µg/mL | 4 µg/mL | – |
| CC(C)c1csc(CCc2ccn3c(=O)c(/C=C/C(=O)O)c(N4CCCC(O)C4)nc3c2)n1 (configuration not stated) | 0.5 µg/mL | 8 µg/mL | 8 µg/mL | > 320 µg/mL | 16 µg/mL | 82.1% |
| CC(C)c1csc(CCc2ccn3c(=O)c(/C=C/C(=O)O)c(N4CCC(CO)CC4)nc3c2)n1 | 1 µg/mL | 8 µg/mL | 16 µg/mL | > 320 µg/mL | 16 µg/mL | – |
| CCCNc1nc2cc(CCc3nc(C(C)C)cs3)ccn2c(=O)c1/C=C/C(=O)O | 8 µg/mL | >32 µg/mL | >32 µg/mL | > 320 µg/mL | 32 µg/mL | – |
| CC(C)c1csc(CCc2ccn3c(=O)c(/C=C/C(=O)O)c(N4CCC(OC(N)=O)CC4)nc3c2)n1 | 2 µg/mL | 16 µg/mL | 16 µg/mL | > 320 µg/mL | 16 µg/mL | – |
